Source: PMC11319934 (PNAS Nexus, 2024)
pKd, pKi: −log10 of the molar value. Bridge positions count the residues as written; N and C are the ends. Square brackets hold non-standard residues; d marks the D form. Peptide text beside a SMILES is read from it. * marks the point of attachment. X1 = CN(C)c1ccc2c(-c3ccc(C(=O)*)cc3C(=O)[O-])c3ccc(=[N+](C)C)cc-3oc2c1; R5 = C=CCCC[C@@](C)(N)C(=O)O; S5 = C=CCCC[C@](C)(N)C(=O)O

Columns and labels:
[1] = system: JA-responsive marker genes in Arabidopsis seedlings; experiment: RT-qPCR of JA-responsive marker genes in A. thaliana; assay type: in vivo, Arabidopsis thaliana
Procedure, shortened: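 Col-0 or mutant (e.g. myc234) seedlings grown at 22°C, 16 h light/8 h dark. At 7 days, treated in half-strength MS liquid medium with MeJA (50 µM) and/or test compound (10 µM). Exposure 2 h for AOS, OPR3, MYC2, ORA59 and 8 h for VSP2, PDF1.2, ACT. Total RNA extracted; oligo-dT-primed cDNA; RT-qPCR (n = 4). One-way ANOVA/Tukey's HSD.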

[2] = system: A. thaliana seedlings (Col-0); experiment: Root growth of A. thaliana seedlings with MeJA; assay type: in vivo, Arabidopsis thaliana; details: Col-0 seedlings, co-treatment 4 (10 µM) with MeJA (50 µM), n = 15
Procedure, shortened: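 Surface-sterilized Col-0 seeds stratified 2–3 days at 4°C. Grown on half-strength MS plates (2% sucrose, 0.4% gellan gum) with MeJA (50 µM) ± test compound (10 µM), under 16 h light (75 µmol m-2 s-1)/8 h dark at 22°C. Whole-seedling root length measured (n = 15). Repeated three times; one-way ANOVA/Tukey's HSD, P < 0.01.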

[3] = target: T1, biotin-MED25^CMIDM/His-MYC3-FLAG complex (Arabidopsis thaliana, UniProt Q9FIP9); experiment: AlphaLISA inhibitory assay MED25CMIDM/MYC3; assay type: biochemical
T1 sequence (Q9FIP9 44-238): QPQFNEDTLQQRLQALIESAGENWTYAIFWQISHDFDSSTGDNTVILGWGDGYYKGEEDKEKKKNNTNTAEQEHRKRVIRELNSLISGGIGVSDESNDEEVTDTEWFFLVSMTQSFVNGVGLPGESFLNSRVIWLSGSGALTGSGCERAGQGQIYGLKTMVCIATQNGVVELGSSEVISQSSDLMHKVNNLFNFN
Procedure, shortened: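 Competition AlphaLISA: biotin-MED25CMIDM (150 nM) with His-MYC3-FLAG (50 nM). TMR-conjugated test peptides titrated 0–3 µM to generate inhibition curves. Run in triplicate; mean and SD reported.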

[4] = target: T2, His-EIL1-FLAG (Arabidopsis thaliana, UniProt Q9SLH0); experiment: Fluorescence anisotropy; assay type: binding
T2 sequence (Q9SLH0 201-501): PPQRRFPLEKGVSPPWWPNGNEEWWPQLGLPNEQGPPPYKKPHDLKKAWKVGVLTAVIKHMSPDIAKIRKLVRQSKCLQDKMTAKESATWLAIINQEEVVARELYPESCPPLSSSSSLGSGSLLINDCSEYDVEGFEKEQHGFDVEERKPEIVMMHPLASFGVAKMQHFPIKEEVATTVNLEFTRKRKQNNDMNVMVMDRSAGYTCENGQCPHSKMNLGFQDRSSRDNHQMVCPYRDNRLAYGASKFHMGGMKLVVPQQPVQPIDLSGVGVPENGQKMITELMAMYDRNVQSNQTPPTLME
Procedure, shortened: (§1)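 FA titration at 25°C in 20 mM Tris-HCl pH 8.0, 200 mM NaCl, 10% glycerol, 10% cOmplete EDTA-free, with 2-mercaptoethanol (EIN3/EIL1 family). Protein added dropwise to 100 nM TMR-labelled peptide; His-EIN3-FLAG titrated 0–2 µM. Anisotropy read at ex/em 543/573.5 nm. Each point is the average of three independent measurements. Apparent Kd obtained by nonlinear curve fitting.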

[5] = system: OPDA-responsive marker genes in Marchantia gemmalings; experiment: RT-qPCR of OPDA-responsive marker genes in M. polymorpha; assay type: in vivo, Marchantia polymorpha; details: 4 (10 µM) with OPDA (50 µM), 6 h
[6] = target: T3, His-MYC3-FLAG (His6-SUMO-MYC3(44–238)-FLAG) (Arabidopsis thaliana, UniProt Q9FIP9); experiment: Fluorescence anisotropy; assay type: binding
T3 sequence (Q9FIP9 44-238): T1 sequence (Q9FIP9 44-238)

[7] = target: T4, His-EIN3-FLAG (His6-SUMO-EIN3(200–500)-FLAG) (Arabidopsis thaliana, UniProt O24606); experiment: Fluorescence anisotropy; assay type: binding
T4 sequence (O24606 200-500): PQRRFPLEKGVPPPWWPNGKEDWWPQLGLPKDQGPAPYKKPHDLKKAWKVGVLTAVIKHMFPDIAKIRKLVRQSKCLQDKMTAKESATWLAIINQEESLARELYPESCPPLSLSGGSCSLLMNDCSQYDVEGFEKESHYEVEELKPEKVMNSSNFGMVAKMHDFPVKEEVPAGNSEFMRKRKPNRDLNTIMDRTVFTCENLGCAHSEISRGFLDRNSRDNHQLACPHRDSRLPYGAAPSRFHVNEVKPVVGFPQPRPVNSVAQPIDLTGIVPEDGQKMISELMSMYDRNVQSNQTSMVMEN
Procedure, shortened: as §1

[8] = system: M. polymorpha gemmalings (Tak-1); experiment: Growth; assay type: in vivo, Marchantia polymorpha; details: Tak-1 gemmalings, 4 (10 µM) with OPDA (50 µM), n = 24
Procedure, shortened: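 Tak-1 gemmalings grown 2 weeks on half-strength Gamborg's B5 with 1% agar, containing OPDA (50 µM) ± test compound (10 µM). Continuous light 50–60 µmol m-2 s-1, 22°C. Plant area measured in mm2 (n = 24). Experiment repeated three times; one-way ANOVA/Tukey's HSD, P < 0.01.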

[9] = system: His-MpMYC-Y-FLAG (MpMYC-Y(102-299)); experiment: Fluorescence anisotropy; assay type: binding, Marchantia polymorpha; details: ratio of Kd of 1 to Kd of the peptide
Procedure, shortened: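 FA titration of 100 nM TMR-labelled peptide with His-MpMYC-Y-FLAG (0–2 µM), added dropwise. Conditions: 25°C, 20 mM Tris-HCl pH 8.0, 200 mM NaCl, 10% glycerol, 10% cOmplete EDTA-free, no 2-mercaptoethanol (MYC family). Read at ex/em 543/573.5 nm, triplicate points. Apparent Kd from nonlinear fitting; values compared as Kd ratios.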

[10] = system: A. thaliana seedlings (Col-0); experiment: Secondary metabolite quantification in A. thaliana; assay type: in vivo, Arabidopsis thaliana; details: Col-0 seedlings, 4 (10 µM) with MeJA (50 µM), 4 days, n = 4, LC/MS
Procedure, shortened: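 7-day-old Col-0 seedlings treated 4 days with MeJA (50 µM) ± test compound (10 µM). Glucobrassicin (i-3ym) and p-coumaroyl agmatine accumulation quantified (n = 4). Experiment repeated three times; one-way ANOVA/Tukey's HSD, P < 0.01.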

CC[C@H](C)[C@H](NC(=O)[C@H](CCCCN)NC(=O)[C@H](CO)NC(=O)[C@@H](NC(=O)[C@]1(C)CCCC=CCCC[C@](C)(NC(=O)[C@H](CCCNC(=N)N)NC(=O)[C@H](Cc2ccccc2)NC(=O)[C@H](CO)NC(=O)[C@H](CCCNC(=N)N)NC(=O)[C@H](CCCNC(=N)N)NC(=O)[C@H](CCCNC(=N)N)NC(=O)[C@H](CC(=O)O)NC(=O)[C@H](CC(C)C)NC(=O)[C@H](Cc2ccccc2)NC(=O)[C@H](CCCCN)NC(=O)[C@H](CCC(N)=O)NC(=O)[C@H](Cc2ccccc2)NC(=O)c2ccc(-c3c4ccc(=[N+](C)C)cc-4oc4cc(N(C)C)ccc34)c(C(=O)[O-])c2)C(=O)N[C@@H]([C@@H](C)CC)C(=O)N[C@@H](CCC(N)=O)C(=O)NCC(=O)N1)[C@@H](C)CC)C(=O)N[C@@H](CC(=O)O)C(=O)N1CCC[C@H]1C(=O)N[C@@H](CCC(=O)O)C(=O)N[C@]1(C)CCCC=CCCC[C@@](C)(C(=O)N[C@@H](CC(C)C)C(=O)N[C@@H](CC(C)C)C(=O)N[C@@H](C)C(=O)N[C@@H](CO)C(=O)N[C@H](C(=O)O)[C@@H](C)O)NC(=O)[C@H](CCCCN)NC(=O)[C@H]([C@@H](C)CC)NC1=O [compound 4] (X1-FQKFLDRRRSFR[S5]IQG[S5]ISKIDPE[R5]IK[S5]LLAST-OH; staple 13-17, 25-28)
marker gene expression, peptide alone ([1]; 7-day-old Col-0, 4 (10 µM) alone without MeJA, 2 or 8 h): almost no effects | expression of ORA59 and ACT (EIN3/EIL1-marker genes) ([1]; 7-day-old Col-0, 4 (10 µM) with MeJA (50 µM), 2 or 8 h): activated | MeJA-induced expression of MYC-mediated marker genes (VSP2, AOS, OPR3, MYC2) ([1]; 7-day-old Col-0, 4 (10 µM) with MeJA (50 µM), 2 or 8 h, n = 3 or 4): significantly suppressed | expression of PDF1.2 (EIN3/EIL1-mediated marker gene) compared with MeJA alone ([1]; 7-day-old Col-0, 4 (10 µM) with MeJA (50 µM), 8 h): strongly activated | expression pattern of VSP2 and PDF1.2 on myc234 compared to MeJA alone ([1]; MYC triple mutant myc234, 4 (10 µM) with MeJA (50 µM), 8 h, n = 4): did not significantly change | expression pattern of VSP2 and PDF1.2 on ein2-1 compared to MeJA alone ([1]; ein2-1 mutant, 4 (10 µM) with MeJA (50 µM), 8 h, n = 3 or 4): did not significantly change | effect on MeJA growth inhibitory effects (root length) [2]: partially suppressed | pKi [3]: 7.15 | pKd [4]: 6.94 | bioactivity on marker gene expression in MpMYC-Y knockout mutant mpmycy [5]: completely abolished | pKd [6]: 8.30 | fold lower Kd with His-MYC3-FLAG than that of 1 ([6]; ratio of Kd of 1 to Kd of the peptide): 42 fold | pKd [7]: 6.98 | effect on OPDA growth inhibitory effects (plant area) [8]: partially suppressed | fold lower Kd with MpMYC-Y than 1 [9]: 46 fold | MeJA-triggered accumulation of p-coumaroyl agmatine (CouAgm) compared to MeJA alone [10]: significantly enhanced | MeJA-triggered glucosinolate (glucobrassicin, i-3ym) accumulation [10]: significantly suppressed
